# Measured values from publication PMC10731006 (Heliyon, 2023).
# Where two headings read alike, the source gives them in different places.
# Tests used:
# [1] = tested on: human dermal fibroblast (HDF, human dermal cell line); experiment: MTT cytotoxicity assay, normal cells; format: cell-based; settings: read-out: IC50 HDF
# Method in brief: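 Human dermal fibroblasts were maintained in DMEM with 10% FCS, 2 mM L-glutamine and 1% penicillin-streptomycin (37 °C, 5% CO2). They were seeded at 1 × 10^4 cells/ml, allowed to adhere overnight, then treated 96 h with serially diluted test compound (six final levels, 1–600) beside DMSO-matched vehicle and cisplatin controls. Then MTT 5 mg/ml was added for 4 h, formazan taken up in DMSO, and absorbance read at 540 nm, in triplicate. IC50 was fitted.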
# [2] = tested on: glioblastoma (U-87 MG) cells; experiment: MTT cytotoxicity assay, U-87 MG; format: cell-based, human; settings: for SI U87 (selectivity index): IC50 in HDF / IC50 in U87, 96 h; for IC50: read-out: IC50 U87
# Method in brief: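 U-87 MG cells were cultured in DMEM with 10% FCS, 2 mM L-glutamine and 1% penicillin-streptomycin at 37 °C, 5% CO2. Seeding was 1 × 10^4 cells/ml; after overnight adherence, test compound diluted in medium (six final levels, 1–600) was applied for 96 h alongside DMSO-matched and cisplatin controls. Read-out: MTT 5 mg/ml for 4 h, DMSO solubilisation, A540, in triplicate, IC50 fitted. SI = IC50 in HDF / IC50 in U87.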
# [3] = tested on: breast cancer (MCF7) cells; experiment: MTT cytotoxicity assay, MCF7; format: cell-based, human; settings: for SI MCF-7 (selectivity index): IC50 in HDF / IC50 in MCF-7, 96 h; for IC50: read-out: IC50 MCF-7
# Method in brief: (§1)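 Cells were grown in RPMI 1640 with 10% FCS, 2 mM L-glutamine and 1% penicillin-streptomycin at 37 °C under 5% CO2. They were seeded at 1 × 10^4 cells/ml, left overnight to adhere, and exposed 96 h to test compound diluted in medium (six final levels, 1–600), with DMSO-matched and cisplatin controls. MTT at 5 mg/ml was added for 4 h, formazan dissolved in DMSO, and A540 read, in triplicate. IC50 was fitted from the data. SI = IC50 in HDF / IC50 in this line.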
# [4] = tested on: HDF, U87, MCF-7 and A549 cells; experiment: Morphological analysis; format: cell-based, human; settings: 96 h, treatment at the respective IC50 for each cell line
# Method in brief: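 HDF, U87, MCF-7 and A549 cells were seeded at 1 × 10^4 cells/ml in flat-bottom plates and adhered overnight. They were then treated 96 h with test compound serially diluted in medium (final 1–600 μM/ml). Controls were untreated and DMSO-matched wells, plus cisplatin at 1–100 μM/mL. Cells were fixed in ice-cold methanol for 30 min at 4 °C, stained with hematoxylin, and viewed by inverted light microscopy.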
# [5] = tested on: non-small cell lung cancer (A549) cells; experiment: MTT cytotoxicity assay, A549; format: cell-based, human; settings: for SI A549 (selectivity index): IC50 in HDF / IC50 in A549, 96 h; for IC50: read-out: IC50 A549
# Method in brief: as §1
# [6] = tested on: Bacillus cereus (ATCC 11778); experiment: Micro-broth dilution assay; format: cell-based; settings: ATCC11778, read-out: MIC BC
# [7] = ABTS radical scavenging assay
# [8] = tested on: Bacillus cereus (ATCC 11778); experiment: Agar diffusion test, B. cereus; format: cell-based; settings: ATCC11778, read-out: Zone of inhibition BC
# [9] = tested on: Gram-positive and Gram-negative bacterial test strains; experiment: Antibacterial activity, whole panel of test strains; format: cell-based; settings: agar diffusion
# Method in brief: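 Disc diffusion followed CLSI (2012). Test compound at 10, 50 and 100 μg/disc was loaded on 6-mm blank filter discs laid on Mueller Hinton agar seeded at 10^6 cells/ml. Strains were S. aureus ATCC 10145, B. cereus ATCC 11778, B. subtilis ATCC 6633, P. aeruginosa ATCC 13048 and E. coli ATCC 25922. Inhibition zones were recorded.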
# [10] = tested on: Pseudomonas aeruginosa (ATCC 13048); experiment: Micro-broth dilution assay; format: cell-based; settings: ATCC13048, read-out: MIC PA
# [11] = tested on: Staphylococcus aureus (ATCC 10145); experiment: Micro-broth dilution assay; format: cell-based; settings: ATCC10145, read-out: MIC SA
# [12] = tested on: Staphylococcus aureus (ATCC 10145); experiment: Agar diffusion test, S. aureus; format: cell-based; settings: ATCC10145, read-out: Zone of inhibition SA
# B. subtilis (ATCC 6633) = experiment: Micro-broth dilution assay; format: cell-based; settings: Bacillus subtilis, ATCC6633, read-out: MIC BS
# [13] = tested on: Escherichia coli (ATCC 25922); experiment: Micro-broth dilution assay; format: cell-based; settings: ATCC25922, read-out: MIC EC
# [14] = tested on: Pseudomonas aeruginosa (ATCC 13048); experiment: Agar diffusion test, P. aeruginosa; format: cell-based; settings: ATCC13048, read-out: Zone of inhibition PA
# [15] = tested on: cancer cell lines (U87, MCF-7 and A549) compared to normal cells (HDF); experiment: MTT cytotoxicity, cancer cell lines compared to normal cells; format: cell-based, human; settings: 96 h treatment
# Method in brief: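 A549 and MCF7 grown in RPMI 1640, HDF and U87 in DMEM, each with 10% FCS, 2 mM L-glutamine, 1% pen-strep, 37 °C, 5% CO2. Cells at 1 × 10^4 cells/ml were adhered overnight, then exposed 96 h to test compound (final 1–600 […] in medium). Controls were blank, untreated, DMSO-matched and cisplatin (1–100 μM/mL). MTT 5 mg/ml for 4 h; DMSO-solubilised formazan read at 540 nm, triplicate. IC50 from curve fitting; selectivity index = HDF IC50 / cancer-line IC50.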
# [16] = DPPH radical scavenging assay
# [17] = tested on: Escherichia coli (ATCC 25922); experiment: Agar diffusion test, E. coli; format: cell-based; settings: ATCC25922, read-out: Zone of inhibition EC
structure (smiles),measurement,setting,value
"N.N.[Cl][Pt][Cl] [Cisplatin, reference compound]",IC50,"[1]; MTT, 96 h treatment",40.9 ± 5.4 µM
same,SI U87 (selectivity index),[2],1.5
same,IC50,"[2]; MTT, 96 h treatment",28.3 ± 5.3 µM
same,SI MCF-7 (selectivity index),[3],1.5
same,IC50,"[3]; MTT, 96 h treatment",26.9 ± 4.7 µM
same,morphological changes of treated cancer cells,[4],"became rounded and separated from each other, shrank, and underwent nuclear condensation"
same,SI A549 (selectivity index),[5],1.3
same,IC50,"[5]; MTT, 96 h treatment",30.4 ± 5.2 µM
"COC(=O)c1cn(C2CC2)c2cc(N3CCN(C(=O)c4c(C)nnn4-c4ccc(C(F)(F)F)cc4)CC3)c(F)cc2c1=O [Compound 6d, methyl 7-(4-(1-(4-trifluoromethylphenyl)-4-methyl-1H-1,2,3-triazole-5-carbonyl)piperazin-1-yl)-1-cyclopropyl-6-fluoro-4-oxo-1,4-dihydroquinoline-3-carboxylate]",IC50,"[1]; Homo sapiens, Fibroblast, 96 h",425 ± 18.5 µM
same,MIC,[6],> 500 µg/mL
same,"IC50 ± SD, ABTS",[7],31.7 ± 1.9 µg/mL
same,"% inhibition ±SD, ABTS",[7]; 5 μg/ml,21.1 ± 1.0%
same,"% inhibition ±SD, ABTS",[7]; 10 μg/ml,33.7 ± 0.7%
same,"% inhibition ±SD, ABTS",[7]; 25 μg/ml,42.8 ± 0.3%
same,"% inhibition ±SD, ABTS",[7]; 50 μg/ml,61.6 ± 0.6%
same,"% inhibition ±SD, ABTS",[7]; 100 μg/ml,66.5 ± 0.6%
same,zone of inhibition at 100 µg/disc,[8],9.6 ± 1.2 mm
same,zone of inhibition at 300 µg/disc,[8],11 mm
same,zone of inhibition at 500 µg/disc,[8],13.3 ± 0.6 mm
same,"inhibition zones, range over susceptible strains",[9],12–14 mm
same,IC50,"[2]; Homo sapiens, U-87 MG, 96 h",3.82 ± 2.9 µM
same,SI U87 (selectivity index),[2],111.4
same,MIC,[10],500 µg/mL
same,MIC,[11],500 µg/mL
same,zone of inhibition at 100 µg/disc,[12],10.3 ± 0.6 mm
same,zone of inhibition at 300 µg/disc,[12],12.3 ± 0.6 mm
same,zone of inhibition at 500 µg/disc,[12],14.6 ± 1.2 mm
same,MIC,B. subtilis (ATCC 6633),> 500 µg/mL
same,MIC,[13],> 500 µg/mL
same,zone of inhibition at 100 µg/disc,[14],11.7 ± 0.6 mm
same,zone of inhibition at 300 µg/disc,[14],13 ± 0.3 mm
same,zone of inhibition at 500 µg/disc,[14],13.3 ± 0.6 mm
same,cytotoxic / anti-proliferative activity in words,[15],significant cytotoxic activity against only U-87 and MCF-7 cancer cell lines
same,IC50,"[3]; Homo sapiens, MCF7, 96 h",124 ± 10.6 µM
same,SI MCF-7 (selectivity index),[3],3.4
same,"IC50 ± SD, DPPH",[16],58.8 ± 1.7 µg/mL
same,"% inhibition ±SD, DPPH",[16]; 5 μg/ml,13.8 ± 0.2%
same,"% inhibition ±SD, DPPH",[16]; 10 μg/ml,26.0 ± 0.9%
same,"% inhibition ±SD, DPPH",[16]; 25 μg/ml,42.1 ± 0.6%
same,"% inhibition ±SD, DPPH",[16]; 50 μg/ml,46.2 ± 0.3%
same,"% inhibition ±SD, DPPH",[16]; 100 μg/ml,68.7 ± 0.1%
same,zone of inhibition at 100 µg/disc,[17],8.3 ± 1.5 mm
same,zone of inhibition at 300 µg/disc,[17],10.3 ± 0.7 mm
same,zone of inhibition at 500 µg/disc,[17],12.6 ± 0.7 mm
same,IC50,"[5]; Homo sapiens, A549, 96 h",308 ± 12.1 µM
same,SI A549 (selectivity index),[5],1.4
